Compound activity from PubChem BioAssay.
This is a sample that favours compounds with a hit; in the whole collection about 3.1% have one here.
NadD block = inhibitors of Staphylococcus aureus NadD | purified NadD enzyme, colorimetric absorbance read-out | inhibition, % at 20 µM | hit rate 0.78% among 360,000 | AID 602399; in the data active = inhibition above about 26%
PP1 inh = counter-screen for PP5 inhibitors: inhibitors of human PP1-alpha; hit rate 0.9% among 320,000; inhibition, % at 6.7 µM; purified PP1alpha, OMFP fluorescence; AID 2235; P62136;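 active = inhibition above the mean inhibition of all tested compounds plus 3 SD, computed separately for each screening campaign, cut at about 15% in these data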
Target sequence (P62136 whole entry, looked up): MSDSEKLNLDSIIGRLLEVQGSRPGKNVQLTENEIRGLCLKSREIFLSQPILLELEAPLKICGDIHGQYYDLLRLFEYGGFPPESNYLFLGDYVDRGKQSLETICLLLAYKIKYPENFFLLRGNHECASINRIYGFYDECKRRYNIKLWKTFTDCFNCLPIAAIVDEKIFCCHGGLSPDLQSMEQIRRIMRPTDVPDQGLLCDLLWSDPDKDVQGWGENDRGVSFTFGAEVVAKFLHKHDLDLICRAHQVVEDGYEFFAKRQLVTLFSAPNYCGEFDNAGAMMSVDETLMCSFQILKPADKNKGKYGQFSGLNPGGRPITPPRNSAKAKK
Myeloid diff MLP = compounds promoting myeloid differentiation; ER-HoxA9 myeloid progenitors, lysozyme-GFP differentiation, flow cytometry; calls only at 10 µM; hit rate 1% among 360,000; AID 624256;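 active = normalized GFP-positive differentiation at or above the plate's own cutoff, the solvent-only control mean plus 3 SD; inconclusive = no clear call, values can overlap the other calls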;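 note: cells exposed to compound for four days before flow analysis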
Fh CTSL1 inh = blocks F. hepatica cathepsin L1 in PFM18AAP counter-screen | recombinant F. hepatica cathepsin L1, Z-Leu-Arg-MCA fluorescence | inhibition, % at 5.96 µM | hit rate 0.49% among 300,000 | AID 1906;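 active = inhibition above the mean of all tested compounds plus 3 SD, set per screening campaign, cut at about 17% in these data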
HCV core dimer = blocks dimerization of HCV core protein. hit rate 0.33% among 300,000. AID 1899. TR-FRET GST/Flag-core106 dimerization, 1536-well. inhibition, % at 5 µM;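 active = inhibition above the mean of all tested compounds plus 3 SD, set per screening campaign, cut at about 45% in these data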
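Test system: GST/Flag-tagged HCV core106 proteins; Medium: KF-containing HEPES buffer, pH 7.45, DTT, CHAPS, BSA; Times: compound-protein-antibody incubation 4 h at 22.5 °C; Detection: TR-FRET 671 and 617 nm emission; Benchmarks: wells lacking GST-core106 and wells with excess unlabelled core106.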
PP5 inh = PP5 (human) phosphatase inhibition | P53041 | purified PP5c, OMFP substrate fluorescence | inhibition, % at 6.7 µM | hit rate 0.18% among 320,000;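 active = inhibition above the campaign's mean inhibition across all tested compounds plus 3 SD, cut at about 9.5% in these data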
Of the large screens only hits and unclear results are named; the others gave an inactive call.

Cc1cc(C)c(S(=O)(=O)/N=C2\C=CC(=O)C(Cl)=C2)c(C)c1	NadD block 47.4
O=C(NCCCn1ccnc1)c1ccc2nccnc2c1	Myeloid diff MLP active
COc1ccc(OC)c2cc3ccccc3cc12	Myeloid diff MLP active (no result: PP1 inh, Fh CTSL1 inh, HCV core dimer, PP5 inh)
CS(=O)(=O)NN1C(=O)c2ccccc2NC1c1c[nH]c2ccccc12 (centres undefined)	Myeloid diff MLP active
O=C(COC(=O)c1ccncc1)Nc1cccc(Cl)c1	HCV core dimer 46
Cc1cccc(NC(=S)/N=C(\N)Nc2nc(C)c3ccc(C)cc3n2)c1	HCV core dimer 48
O=C(CCC(=O)N(CC(=O)NC1CCCC1)Cc1ccc(F)cc1)Nc1nccs1	none
CCOC(=O)/C=C/C(=O)Nc1ccc(Oc2ccccc2)cc1	Fh CTSL1 inh 31
N#C/C(=C(/O)CSc1nnc(Cc2cccs2)n1C1CCCCC1)c1nc2ccccc2[nH]1	HCV core dimer 63.1
O=C(CN(CCO)Cc1ccccc1)N1CCN(S(=O)(=O)c2ccccc2)CC1	none (no result: PP1 inh, Fh CTSL1 inh, HCV core dimer, PP5 inh)
CCn1c(SCc2cccc(OC)c2)nc2ccccc2c1=O	none
COc1ccc(C)cc1NC(=O)CSCc1cc(=O)n2c(C)csc2n1	none (no result: PP1 inh, Fh CTSL1 inh, HCV core dimer, PP5 inh)
COc1ccc(Cl)cc1NC(=O)c1cc(-c2ccco2)on1	HCV core dimer 63
NC(=S)NNC(=O)c1ccccc1Cl	none
CS(=O)(=O)c1ccc(C(=O)NCC2(N3CCCCC3)CCCCC2)cc1	Fh CTSL1 inh 29
Cn1c(=O)c(C(=O)CN2CCCc3ccccc32)c(N)n(Cc2ccccc2)c1=O	none
O=C(CN1C(=O)S/C(=C\c2ccc(-c3cc(C(=O)O)ccc3Cl)o2)C1=O)Nc1ccc2c(c1)OCO2	NadD block 53 (no result: PP1 inh, Fh CTSL1 inh, HCV core dimer, PP5 inh)
COc1ccc(C(=O)NCc2nnc(SCC(=O)NCc3ccco3)o2)cc1OC	none
O=C(Nc1cccc(-c2nc3ccccc3[nH]2)c1)c1cccc(NC(=O)c2ccco2)c1	PP1 inh 16
O=C(N=Nc1c(O)[nH]c2ccccc12)c1cccs1	none
O=S1(=O)N=C(N(CCO)/N=C/C=C/c2ccccc2)c2ccccc21	Myeloid diff MLP active
COCCN(CCOC)S(=O)(=O)c1ccc(C(=O)Nc2nnc(COC)o2)cc1	none
CC(=O)c1c(C)oc2c1cc(NS(=O)(=O)c1ccc(C(=O)O)cc1)c1ccccc12	none
CC(=O)N/C(=C\c1ccccc1)C(=O)OCCCOC(=O)/C(=C/c1ccccc1)NC(C)=O	none
CC1(c2nnnn2-c2ccc3c(c2)OCCO3)CCC(=O)N1Cc1cccc(C(F)(F)F)c1 (centres undefined)	none (no result: PP1 inh, Fh CTSL1 inh, HCV core dimer, PP5 inh)
CSc1ncccc1C(=O)N1CCN(S(=O)(=O)c2ccc(C)cc2)CC1	none
O=C(c1cccc(OC2CCN(Cc3cccc(OCCO)c3)CC2)c1)N1CCCC1	Myeloid diff MLP active
O=C(CNC(=O)[C@@H]1Cc2ccccc2CN1)Nc1ccc2c(c1)OCO2	Myeloid diff MLP active
Cc1c(Cl)c([N+](=O)[O-])nn1Cc1ccc(C(=O)Nc2ccc(Cl)cn2)o1	none
CNc1ncnc2c1ncn2[C@H]1CN(Cc2ccco2)C[C@@H](CO)O1	none (no result: PP1 inh, Fh CTSL1 inh, HCV core dimer, PP5 inh)
COC(=O)Cn1cc(S(=O)(=O)NCc2ccc(C)cc2)c2cc([N+](=O)[O-])ccc21	none (no result: PP1 inh, Fh CTSL1 inh, HCV core dimer, PP5 inh)
CNC(=O)c1cc(S(=O)(=O)N2CC(C)OC(C)C2)ccc1N1CCCCC1 (centres undefined)	Myeloid diff MLP inconclusive (no result: PP1 inh, Fh CTSL1 inh, HCV core dimer, PP5 inh)
O=C(Nc1ccc(-c2nc3ccccc3[nH]2)cc1)c1ccc2c(c1)OCO2	PP1 inh 15
COc1ccc(NC(=O)c2ccc3c(c2)NC(=O)CS3)cc1	none (no result: Fh CTSL1 inh, HCV core dimer)
CCn1cc(C(=O)O)c(=O)c2cc(F)c(N/N=C/c3ccccc3)cc21	PP1 inh 16
O=C(OCC(=O)N1CCCCC1)c1ccc2c(c1)C(=O)N(Cc1ccco1)C2=O	none (no result: Fh CTSL1 inh, HCV core dimer)
C=CCn1c(SCC(=O)c2cccs2)nc2sc(C)c(C)c2c1=O	Myeloid diff MLP active
COc1ccc(CNC(=O)c2ccc3ccccc3n2)cc1	PP1 inh 17
COc1ccc(OC)c(C2CC(=O)N3CN(c4cccc(Cl)c4C)CSC3=C2C#N)c1 (centres undefined)	NadD block 32
Cc1ccccc1CS(=O)(=O)c1nnc([C@H](CC(C)C)NC(=O)OC(C)(C)C)o1	Fh CTSL1 inh 82 (no result: Myeloid diff MLP)
Cc1ccc(NS(=O)(=O)c2ccc3c(c2)n(C)c(=O)n3C)cc1C	Fh CTSL1 inh 18
O=C(Nc1ccc(S(=O)(=O)N2CCOCC2)cc1)c1ccc([N+](=O)[O-])cc1Cl	none
O=c1ccc(S(=O)(=O)N2CCCC2)cn1Cc1ccc(Cl)cc1Cl	none (no result: Fh CTSL1 inh, HCV core dimer)
Nc1c(C(=O)Nc2ccccc2)sc2nc3c(c(-c4ccco4)c12)CCC3	none
CC(=O)NC1C(=O)N(CCN2CCOCC2)c2ccc(C)cc21 (centres undefined)	PP1 inh 57
CNC(=O)/C(C#N)=C1/SC(Cc2ccc(F)cc2)C(=O)N1c1ccccc1 (centres undefined)	none
COc1ccc(C(=O)O)cc1NC(=S)NC(=O)/C=C/c1ccc(C(C)C)cc1	none
CC1CCCN(S(=O)(=O)c2ccc(C(=O)Nc3nnc(-c4ccccc4Cl)o3)cc2)C1 (centres undefined)	Myeloid diff MLP active
CS(=O)(=O)N(CC(=O)N1CCc2ccccc2C1)c1ccccc1Br	none
CCn1ncc(-c2csc(N)n2)c1C	none
O=C(CSc1ccc2ccccc2n1)NCCCN1CCCC1=O	none (no result: PP1 inh, Fh CTSL1 inh, HCV core dimer, PP5 inh)
COCCn1c(C)cc(C(=O)COC(=O)c2cccc(O)c2)c1C	none
CC#CC(=O)NCC1(N(C)Cc2ccccc2)Cc2ccccc2C1	none
Cc1ccc2c(c1)c1c3n2CC(=C2C(=O)OC(C)(C)OC2=O)NC3CCC1 (centres undefined)	HCV core dimer 46
Cc1cc(CNC(=O)c2cccnc2Cl)c2ccccc2n1	Fh CTSL1 inh 18 (no result: Myeloid diff MLP)
CN(c1ccccc1)S(=O)(=O)c1cc(C(=O)NCc2ccco2)ccc1Cl	none (no result: PP1 inh, Fh CTSL1 inh, HCV core dimer, PP5 inh)
O=S(=O)(c1ccc2nc(-c3ccco3)c(-c3ccco3)nc2c1)N1CCOCC1	HCV core dimer 59
COc1ccc(OC)c(CNc2ccc3c(c2)CCC3)c1	Myeloid diff MLP active
O=C1NC(=O)c2cc(Br)cc3cccc1c23	none
O=C(Nc1cccc(-c2csc(Nc3ccc(Cl)cc3)n2)c1)c1cc([N+](=O)[O-])cc(C(F)(F)F)c1	NadD block 42
O=C(CNC(=O)[C@@H]1Cc2ccccc2CN1)NCc1ccco1	Myeloid diff MLP active
Cc1ccc2c(c1)N(C)/C(=C/c1cccc[n+]1C)S2	Myeloid diff MLP inconclusive
CCN(CC)S(=O)(=O)c1cc(C(=O)OC(C)C(=O)NCc2ccco2)ccc1C (centres undefined)	none (no result: Fh CTSL1 inh, HCV core dimer)
